Assay results collected from several papers.
Compare with care: the assays were run in different laboratories.
BTK: Tyrosine-protein kinase BTK (BTK, Homo sapiens, UniProt Q06187)

| Compound | target | test | conditions | quantity | value |
| --- | --- | --- | --- | --- | --- |
| Oc1cccc(-c2nc(N3CCOCC3)c3oc4ncccc4c3n2)c1 | BTK | cell-free assay | 0.5 µM | remaining signal | 95.2% |
| Cc1ccc(NC(=O)c2ccc(C)c(C(F)(F)F)c2)cc1C#Cc1nn(C2CCC(O)CC2)c2ncnc(N)c12 (stereo not drawn) | Tyrosine-protein kinase BTK (BTK, Homo sapiens, UniProt Q06187, R28H) | cell-free assay | 10 µM | remaining signal | 71% |
| CNC(=O)c1ccc(Nc2ncc(C(F)(F)F)c(NCc3nccnc3N(C)S(C)(=O)=O)n2)cc1 | BTK | cell-free assay, competition with immobilised ligand | 0.1 µM | remaining binding | 83% |
| c1nc2c(Nc3ccc4c(c3)OCCO4)nc(Nc3ccc4c(c3)OCCO4)nc2[nH]1 | BTK | enzyme activity, inhibitor | 10 µM | activity vs control | 0.65% |
| CN(C)CC#Cc1ccc(OCCCc2sc(N3CCc4cccc(C(=O)Nc5nc6ccccc6s5)c4C3)nc2C(=O)O)c(F)c1 | BTK | cell-free assay, competition with immobilised ligand | 1 µM | remaining binding | 96% |
| Nc1ncnc2occ(-c3ccc(NC(=O)Nc4cc(C(F)(F)F)ccc4F)cc3)c12 | BTK | cell-free assay | 20 µM | remaining signal | 26% |
| Oc1cccc(-c2nc(N3CCOCC3)c3oc4ncccc4c3n2)c1 | BTK | enzyme activity, inhibitor | 10 µM | remaining activity | 82% |
| CC(=O)N1CCC(c2ccc(C(=O)NC(=N)N)cc2C(F)(F)F)CC1 | BTK | cell-free assay, competition with immobilised ligand | 1 µM | remaining binding | 100% |
| CC(C)(C=C(C#N)C(=O)N1CCC[C@H]1Cn1nc(-c2ccc(Oc3ccccc3)cc2F)c2c(N)ncnc21)N1CCOCC1 | BTK | enzyme activity, inhibitor | – | kinact | 0.0048 s⁻¹ |
| CC(C)(C)c1nc(-c2cccc(NS(=O)(=O)c3c(F)cccc3F)c2F)c(-c2ccnc(N)n2)s1 | BTK | enzyme activity, inhibitor, radiometric | 1 µM | remaining activity | 96% |
| CC(C)(O)[C@H]1CC[C@H](Nc2ccc3ncc(-c4cccc(C(F)(F)F)c4)n3n2)CC1 | BTK | enzyme activity, inhibitor | 1 µM | remaining activity | 88% |
| C[C@@H]1CN(c2cc(-c3n[nH]c4ccc(OC5(C)CC5)cc34)ncn2)C[C@H](C)O1 | BTK | cell-free assay, competition with immobilised ligand | 0.1 µM | remaining binding | 73% |
| O=C1NC(=O)c2cc(Nc3ccc(F)cc3)c(Nc3ccc(F)cc3)cc21 | BTK | cell-free assay | 0.5 µM | remaining signal | 94.3% |
| COc1ccc(F)cc1C(=O)NCc1ccc(-c2nn([C@@H](C)C(F)(F)F)c(N)c2C(N)=O)cc1 | Tyrosine-protein kinase BTK (BTK, Homo sapiens, UniProt Q06187, C481S) | binding, SPR | – | koff | 0.00013 s⁻¹ |
| CS(=O)(=O)N1CCCC(NC(=O)[C@H](CCC2CCCCC2)NC(=O)c2ccc(CNC(=O)c3cnc4ccccn34)cc2)C1 (stereo partly drawn) | BTK | cell-free assay, competition with immobilised ligand | 0.1 µM | remaining binding | 100% |
| Cc1ccc(C(=O)NCc2ccsc2)cc1C#Cc1cn(C(C)C)c2ncnc(N)c12 | BTK | enzyme activity, inhibitor | 1 µM | activity vs control | 73% |
| N#CCCc1ccc2c(c1)-c1[nH]c3ccc([N+](=O)[O-])cc3c1CC(=O)N2 | BTK | cell-free assay | 0.5 µM | remaining signal | 94.6% |
| C=CC(=O)N1CCC[C@@H]1Cn1nc(-c2ccc(Oc3ccccc3)cc2F)c2c(N)ncnc21 | BTK | enzyme activity, inhibitor | – | kinact | 0.0034 s⁻¹ |
| Nc1nc(NC2CCCCC2)sc1C(=O)c1ccccc1 | BTK | enzyme activity, inhibitor | 10 µM | remaining activity | 75% |
| O=C(Nc1cnn(-c2csc(C(=O)NC3COC3)c2)c1)Nc1c(F)cccc1Cl | BTK | enzyme activity, inhibitor | 5 µM | remaining activity | 89.3% |
| Cc1cc(NC(=O)c2cccc3cc(-c4cccc5[nH]nc(N)c45)ccc23)ccc1F | BTK | enzyme activity, inhibitor | 0.1 µM | activity vs control | 99% |
| NS(=O)(=O)c1cc(NC(=O)C2(c3ccccc3Cl)CC2)ccc1Oc1cccc(Cl)c1 | BTK | cell-free assay, competition with immobilised ligand | 1 µM | remaining binding | 88% |
| Cc1cnc(NC2CCOCC2)nc1-n1cnc(C(=O)NC(CN)c2cc(F)cc(Cl)c2)c1 (stereo not drawn) | BTK | enzyme activity, inhibitor, radiometric | 1 µM | remaining activity | 102% |
| O=C(NCc1ncc(C(F)(F)F)cc1Cl)c1ccc2c(c1)C1(CCS(=O)(=O)CC1)[C@@H](C1CC1)N2S(=O)(=O)c1ccc(F)cc1 | BTK | cell-free assay, competition with immobilised ligand | 1 µM | remaining binding | 73% |
| COc1cc(/C=C/C(=O)CC(=O)/C=C/c2ccc(O)c(OC)c2)ccc1O | BTK | enzyme activity, inhibitor | 1 µM | activity vs control | 90% |
| COc1cc(Nc2cnc(C#N)c(O[C@H](C)CN(C)C)n2)ncc1-c1cnn(C)c1 | BTK | enzyme activity, inhibitor, radiometric | 1 µM | remaining activity | 88% |
| FC(F)(F)c1ccc2c(c1)nc(-c1cccnc1)n2C1CC1 | BTK | cell-free assay, competition with immobilised ligand | 1 µM | remaining binding | 93% |
